Laboratory results: the EternaBench riboswitch data

Test system: MS2 coat protein
Test: apparent Kd, MS2 coat protein; higher = weaker binding; RNA-MaP array; FMN 200 µM where present
Outline: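 Designs on Illumina sequencing-chip clusters, transcribed by stalled E. coli RNA polymerase, were exposed to SNAP-549-labelled MS2 coat protein in doubling steps from 0.7 or 1.5 nM up to 3 µM, without and then with constant ligand. The buffer held 100 mM Tris-HCl pH 7.5, 80 mM KCl, 4 mM MgCl2, BSA, DTT, yeast tRNA and Tween-20. Apparent Kd values are medians of filtered per-cluster binding-curve fits to green signal normalised to red-channel RNA signal and control-cluster median Fmax.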

[1] = designed as: OFF switch for flavin mononucleotide, no ligand
[2] = ligand present: flavin mononucleotide, designed as: OFF switch for flavin mononucleotide
[3] = designed as: ON switch for flavin mononucleotide, no ligand
[4] = ligand present: flavin mononucleotide, designed as: ON switch for flavin mononucleotide

Row | Sequence | apparent Kd [1] [nM] | apparent Kd [2] [nM] | apparent Kd [3] [nM] | apparent Kd [4] [nM]
1 | AGUCCACAUGAGGAUCACCCAUGUGAGGAUAUCGAUGUCCCAGGGCGGGUGCGGGACUCGAGAAGGCACUAGGU | 34.5 | 110 |  | 
2 | AUAAUGAGAGGAUAUACAUGAGGAUCACCCAUGUUAUUAUCACGGCGAGCUCCAUUACGUAGAAGGCUCAUUUA | 16.5 | 44.7 |  | 
3 | AUAUUAUUGAUCCAUUUUUUCAACAUGAGGAUCACCCAUGUGCAGGAUAUCGUGUGUUUUAUCAACGAGAAGGGCAAAUUCAUU | 94.2 | 215 |  | 
4 | UUAUGCUUAGAGAAGGUUCAAACUACAUAUUGCGCACAUGAGGAUCACCCAUGUUGGUGAAUAAGAAAGGAUAUUUGACUGUGC | 245 | 171 |  | 
5 | GCAGCUAUUAUUAUACAUGAGGAUCACCCAUGUUACAUGUGUAAGGAUAUUGAUGUUUAUAUAAUCAAGAAGGUACGAAGCUGC |  |  | 11.6 | 7.15
6 | UUCGUGUGACAGAAGGGUCUUUCGGGCUGGGAGGCAGGAUAUGUGACAUGAGGAUCACCCAUGUUGGUAUCGUCUGUGUGUACG | 6.15 | 12.8 |  | 
7 | AAACCACAUGAGGAUCACCCAUGUGAGGAUAUGAUACUAUGUACUUCGGUACAUAGUAUCAGAAGGCAUGUGGA | 180 | 130 |  | 
8 | AGCUGUGGCCGAGGAUAUCACGAACCAUGGAAAACCAUGGAAAUUCUACAUGAGGAUCACCCAUGUGAGAAGGCGGUCUCAGCA | 18.1 | 17.2 |  | 
9 | CGCACUGAUAGAGGAUAUGUUUAACAUGAGGAUCACCCAUGUGUACAAGAAUCAAUAUUUAUCAAACAGAAGGCUAUUAGUGCG | 5.06 | 4.08 |  | 
10 | UUUAUUAACAAGAAGGCAUACAUGAGGAUCACCCAUGUUCUACAUGGAUAAUGAGGAUAUUGCUAAUACAUGAGGAUCACCCAU | 50.6 | 53 |  | 
11 | AUCAGCUCGUCAGGAUAUACCUCACUGCGUCAGCAGUGUGGUAAGAUCACAUGAGGAUCACCCAUGUAGAAGGGACGAGCUGAU | 6.44 | 6.19 |  | 
12 | AAUUUAAUACAUGAGGAUCACCCAUGUAAUACUUGUAAGAUCAAGGAUAUCAGCUCGAAUAGAGCUGAGAAGGUGAUCACAUGU |  |  | 75.9 | 227
13 | UAUAUAUAGUAAGGAUAUGUAAUUACUUUAUAAACAGAAGGUACUGACAUGAGGAUCACCCAUGUUUUAGUGUGGGCAUGUAGA | 87 | 113 |  | 
14 | UUAUUAUAUGUAGGAUAUGUAUAUUAUUAUUGUGCAGAAGGACAUGAGGAUCACCCAUGUAUAUUAUUAUUAUAUAUUAUAUAU | 21.4 | 17.1 |  | 
15 | UGAGCAUGAGGAUAUACUUGGCGACCGUGAGGUCGAGGUUUACAUGAGGAUCACCCAUGUAGAAGGCAUGUUCU | 18.7 | 52.6 |  | 
16 | AGAACGUCAGGAUAUCCAACAACAAGUAAAUAGAGAAGAAGGGAGAAGGGACAUGAGGAUCACCCAUGUAAGAA | 51.4 | 45.9 |  | 
17 | AGUGGUGGAGGAUAUACAUGAGGAUCACCCAUGUAAAUCACACAUGUGGUCAAAGCAUGUAGAAGGCCACUACA | 99.6 | 109 |  | 
18 | AAUAAUGUGAAGGAUAUCACUAGCGAUAGCUAGUGAGAAGGUCACACAUGAGGAUCACCCAUGUGUUCCAAUAA | 43.2 | 172 |  | 
19 | UUAUGAGCGAUAGGAUAUACUGAGAUUGAAUGGGUAGAAGGAUCGAUCGUGUGGAAGACAUGAGGAUCACCCAUGUUACGGGCC |  |  | 56 | 166
20 | UUGGACGUCGUAGGAUAUGGAGGAUAUUCCUACAUGAGGAUCACCCAUGUUGACAUGGAAGAAGGACAGAAGGACGAUGUCCAU |  |  | 10.1 | 4.14
21 | CAGCCCUGAGGAUAUCCACCCUCGUACAUGAGGAUCACCCAUGUUUCCCUCUGGGCUUUCGGAGAAGGCAGGUAUC | 78.6 | 77.3 |  | 
22 | AGUCGGAGCAGAGGAUAUACAUGAGGAUCACCCAUGUAAAUGGAAGAAGCCUGGAAACAGGCAAUGUAGAAGGCUGCUCCGACA | 132 | 708 |  | 
23 | UGGAUCAAUACAGGAUAUGGUGACGCACAUGAGGAUCACCCAUGUCCGCAGCGUGCUAAGCACGCCCAGAAGGGUAUUAAUUCG |  |  | 885 | 90
24 | UUACUAUUGCAGAAGGCUCAAUAAUAUAUAAAGGGAGGAUAUGCAACAUGAGGAUCACCCAUGUUUCACCCAUAUGAGGAUCAC | 9.51 | 13 |  | 
25 | UUAUUUAGGUAGGAUAUCGAUAUUAAUCCCUAUCGAGAAGGGUCUACAUGAGGAUCACCCAUGUUAGCAUGUUU | 21.5 | 21.3 |  | 
26 | AAAGUAAACGAAGGAUAUGGUUACAUGAGGAUCACCCAUGUAAUGGUUGUGAUAUUGAUUAAGUUCCAGAAGGUCGUAUACAUA | 199 | 371 |  | 
27 | UUGUUAUGUGUAGGAUAUGCAUAUUAUUAUUAUGCAGAAGGACAUGAGGAUCACCCAUGUGUAUUGUUAUUAUAUAUUAUAUAU | 22.8 | 30.5 |  | 
28 | GUCAUCAAUGAAGGAUAUCUAUGUCCAACAUGAGGAUCACCCAUGUUGAGGAUUACCUAUGUGUAGGAGAAGGUCAAUAUAACU |  |  | 8.01 | 6.91

Row | Sequence | apparent Kd [1] [nM] | apparent Kd [2] [nM] | apparent Kd [3] [nM] | apparent Kd [4] [nM]
29 | GGACGUCAGAUUAACAUGAGGAUCACCCAUGUCUUUUGACAUGAGGAUAUGGAUCCUAAUUGGAUCCAGAAGGCAUGGACGUCC |  |  | 1120 | 94.9
30 | CCGUUACAUGAGGAUCACCCAUGUGAGGAUAUCGAUGUAACUAGCAGCGUGCGGGACUCGAGAAGGCACUUGGC | 104 | 75.2 |  | 
31 | AGCUACGUUUCGUAGCAGUGUCAUCGAGAAGGCCCUGACAUGAGGAUCACCCAUGUUGUUACAUGGGAGGAUAUCGAUGAUACA |  |  | 12.6 | 4.9
32 | GUAAAGUGAGGAUAUGGUAAAGUAAUUAUUUAGUAAGUAAUCCAGAAGGCACAUGAGGAUCACCCAUGUAAAUG | 31.3 | 36.8 |  | 
33 | GCCGAUUAAGUGAGGAUAUACCUAUGGAUACAUAGGUAGAAGGUACAUGAGGAUCACCCAUGUUCCUCAACGGC | 10.4 | 12.7 |  | 
34 | CCGGAAACGGGUAGCCUGACAUGAGGAUCACCCAUGUGAACCAAGGAUAUGGAUCCUAAUUGGAUCCAGAAGGUGGAAGGCUAC |  |  | 243 | 45.3
35 | CGAGUUUUUGAGAAGGCAUAUUAUAAUAUUCCACAUGUUUACAUGAGGAUCACCCAUGUUUACUAUGAGGAUAUCAGAAUGUCG | 4.72 | 4.54 |  | 
36 | CUUUUGUGAGGAUAUUAGUAUUAAAUAAAUAAAAUUACUACUGAGAAGGCACAUGAGGAUCACCCAUGUUCCUC | 30.3 | 131 |  | 
37 | GGUACCUUCACAGGAUAUGCUAUCCUUUGGGUAGCAGAAGGGUGAUACAUGAGGAUCACCCAUGUGGUGCCAGGGCGUGAGCCC |  |  | 1090 | 305
38 | ACUGGUCGAGGAUAUGCAAUCGUGCUUCGGCACGUAAGGUCACAUGAGGAUCACCCAUGUAGAAGGCGACCAGU | 17.2 | 36.4 |  | 
39 | CUGCUCCGUGUAGGAUAUCCGGGCAACCAAUCCGGAGAAGGACAUGAGGAUCACCCAUGUAUGUUAUUAUCACGUGAAGCGUCC | 23 | 25.3 |  | 
40 | AGCACGAAAGUGCAACGAUGUACGAGAAGGACAUGAGGAUCACCCAUGUAGCAGUAACUGCAAAUGUAGGAUAUCGUACAUCGA | 6.54 | 14.7 |  | 
41 | GUGCCUUGGGAGAAGGUUACAUGCAAAGCAUUUAAAGGAUAUUCAUACCGGAAACGGACAUGAGGAUCACCCAUGUGGCACAAA |  |  | 870 | 145
42 | GUCGGAAACGACAAAAGUAUGGAUCCAGAAGGCAUGAACAUGAGGAUCACCCAUGUCUAAAGAUAUGAGGAUAUGGAUCCAUAC |  |  | 6.66 | 4.44
43 | CGUAGGAUCCAGAAGGCAUGUACAUGAGGAUCACCCAUGUCGAUAGACAUGAGGAUAUGGAUCCUACGAAAAGUGCGAAAGCAC |  |  | 17.1 | 5.16
44 | AAAAAACAUGAGGAUCACCCAUGUAAAAAAAUGGGAGGAUAUCUGAAUUAAUUAAAUUAAGGAGAAGGCCUAAAAA |  |  | 239 | 31.9
45 | CGUAGCAAAGUGAGGAUAUCUAGAGCGAUAGCUCUAGAGAAGGCACAUGAGGAUCACCCAUGUGAUCAGCUACG | 276 | 899 |  | 
46 | GUUUACCGAGGAUAUACAUGAGGAUCACCCAUGUUCCUAAUAAACAUCGGUUCAGCGUGUAGAAGGCGGACCUA | 22.5 | 53.9 |  | 
47 | GCCAGGAUGUGAGGAUAUGCUGAGGAUAACUCAGCAGAAGGCACAUGAGGAUCACCCAUGUAAACUUAUAAUAAAUACCCUGGC | 13 | 28.4 |  | 
48 | CUCAUGUUAGGAUAUGCGCUCGACGUAGUGGUUGAGCUCUAGCAGAAGGAACAUGAGGAUCACCCAUGUUUGCA | 68.5 | 21.3 |  | 
49 | AACUGACAUGAGGAUCACCCAUGUCAGGAUAUGAUUUGACGAAAUAAAACACGUCAUAUCAGAAGGGACAUGGA | 26.5 | 48.6 |  | 
50 | ACUUCACAUGAGGAUCACCCAUGUCAGGCCGGACUAGGAUAUUAUCAUGCAGCGUAACAGUGAGAAGGAGUUGGAU |  |  | 91.2 | 89.3
51 | AAGAAGGACGCAGGAUAUCCAGGACCUCCCGCAGGAGAAGGGCGAAACAUGAGGAUCACCCAUACAUGAGGAUCACCCAUGUAA | 33 | 36.3 |  | 
52 | UGAGCAUGAGGAUAUACAAGGCGUGCGUGAGCACGAGGUUUACAUGAGGAUCACCCAUGUAGAAGGCAUGUUCU | 19.1 | 39.8 |  | 
53 | AACAUGAGGAUCACCCAUGUCCCACCAGAAGGCUGGCGGUCAUGGGAAAGGCCACGACAAAUAACAGAGGAUAUGGUGAAUGCA |  |  | 168 | 33.2
54 | AUUGUUAAGUUAGGAUAUAGUAAAAUGAUUUAGUUAGAAGGAGCUCACAUGAGGAUCACCCAUGUAAGAGGAUCACCCAUGUAU | 24.9 | 18.3 |  | 
55 | UCCUUGUCCUGAGGAUAUCCGCGGUUCCCAAAAGGAGAAGGCAGGACAUGAGGAUCACCCAUGUACCCAGAAAACGUGCAGAGC | 9.39 | 33.8 |  | 
